{"source": "ChEMBL document CHEMBL4680175", "about": "“Sulfonamide-based ring-fused analogues for CAN508 as novel carbonic anhydrase inhibitors endowed with antitumor activity: Design, synthesis, and in vitro biological evaluation” (Eur J Med Chem, 2020)", "key": {"[1]": {"system": "NCI-H522", "assay": "Antitumor activity against human NCI-H522 cells assessed as cell growth inhibition at 10 uM incubated for 48 hrs by sulforhodamine B assay", "type": "functional", "conditions": "read-out: GI", "method_in_brief": "(§1)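 NCI Drug Evaluation Branch protocol: primary single-dose screen at 10 μM across a 57-line human cancer panel. Drug exposure is 48 h. Cell growth and viability are read by sulforhodamine B assay. Data are given as a mean graph of percent growth of treated cells and reported as percentage growth inhibition (GI%).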"}, "[2]": {"system": "T47D", "assay": "Antitumor activity against human T-47D cells assessed as cell growth inhibition at 10 uM incubated for 48 hrs by sulforhodamine B assay", "type": "functional", "conditions": "read-out: GI", "method_in_brief": "(§2)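 NCI one-dose screen: 57-cell-line panel exposed at 10 μM for 48 h, Drug Evaluation Branch protocol. Growth and viability read by sulforhodamine B; data given as percent growth inhibition from the mean-graph of percent growth of treated cells.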"}, "[3]": {"system": "MDA-MB-468", "assay": "Antiproliferative activity against human MDA-MB-468 cells measured after 48 hrs under normoxic condition by MTT assay", "type": "functional, cell-based", "conditions": "MDA-MB-468, 48 h"}, "[4]": {"system": "NCI/ADR-RES", "assay": "Antitumor activity against human NCI/ADR-RES cells assessed as cell growth inhibition at 10 uM incubated for 48 hrs by sulforhodamine B assay", "type": "functional, cell-based", "method_in_brief": "as §1"}, "[5]": {"molecular_target": "Carbonic anhydrase 9 (Homo sapiens, UniProt Q16790)", "assay": "Inhibition of recombinant human carbonic anhydrase 9 preincubated with enzyme for 15 mins by phenol red dye based stopped flow CO2 hydrase assay"}, "[6]": {"system": "MCF7", "assay": "Antiproliferative activity against human MCF7 cells measured after 48 hrs under normoxic condition by MTT assay", "type": "functional, cell-based", "conditions": "MCF7, 48 h"}, "[7]": {"system": "KM12", "assay": "Antitumor activity against human KM12 cells assessed as cell growth inhibition at 10 uM incubated for 48 hrs by sulforhodamine B assay", "type": "functional", "conditions": "read-out: GI", "method_in_brief": "as §1"}, "[8]": {"system": "MCF7", "assay": "Potency index, ratio of staurosporine IC50 to compound IC50 for antiproliferative activity against human MCF7 cells measured after 48 hrs under normoxic condition by MTT assay", "type": "functional"}, "[9]": {"system": "MCF7", "assay": "Induction of apoptosis in human MCF7 cells assessed as late apoptotic cells by Annexin V-FITC/propidium iodide staining based flow cytometric analysis (reference value: 0.29 %)", "type": "functional"}, "[10]": {"system": "MCF7", "assay": "Induction of apoptosis in human MCF7 cells assessed as fold increase in apoptotic cells by Annexin V-FITC/propidium iodide staining based flow cytometric analysis relative to control", "type": "functional"}, "[11]": {"system": "MDA-MB-468", "assay": "Antiproliferative activity against human MDA-MB-468 cells measured after 48 hrs under CoCl2-induced hypoxic condition by MTT assay", "type": "functional, cell-based", "conditions": "MDA-MB-468, 48 h"}, "[12]": {"system": "NCI-H322M", "assay": "Antitumor activity against human NCI-H322M cells assessed as cell growth inhibition at 10 uM incubated for 48 hrs by sulforhodamine B assay", "type": "functional", "conditions": "read-out: GI", "method_in_brief": "as §1"}, "[13]": {"molecular_target": "Carbonic anhydrase 12 (Homo sapiens, UniProt O43570)", "sequence (O43570 whole entry)": "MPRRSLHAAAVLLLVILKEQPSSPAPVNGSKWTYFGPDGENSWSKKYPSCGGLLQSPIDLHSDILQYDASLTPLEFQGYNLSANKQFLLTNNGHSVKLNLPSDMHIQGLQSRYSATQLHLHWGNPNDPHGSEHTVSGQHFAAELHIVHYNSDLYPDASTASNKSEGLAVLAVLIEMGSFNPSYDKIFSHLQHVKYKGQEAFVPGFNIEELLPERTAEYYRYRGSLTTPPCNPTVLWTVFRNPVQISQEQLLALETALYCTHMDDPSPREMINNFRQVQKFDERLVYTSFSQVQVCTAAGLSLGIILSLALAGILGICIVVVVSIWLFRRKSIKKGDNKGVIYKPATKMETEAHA", "assay": "Inhibition of recombinant human carbonic anhydrase 12 preincubated with enzyme for 15 mins by phenol red dye based stopped flow CO2 hydrase assay"}, "[14]": {"system": "MCF7", "assay": "Induction of cell cycle arrest in human MCF7 cells assessed as decrease in S phase population at IC50 concentration incubated for 24 hrs by PI/RNase staining based flow cytometric analysis", "type": "functional", "method_in_brief": "(§3)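 Cells were washed in ice-cold PBS, fixed in ice-cold 70% ethanol, treated with 100 µg/mL RNase and stained with 40 µg/mL PI. DNA content was read by flow cytometry, with sub-G1 compared against control.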"}, "[15]": {"system": "NCI-H226", "assay": "Antitumor activity against human NCI-H226 assessed as cell growth inhibition at 10 uM incubated for 48 hrs by sulforhodamine B assay", "type": "functional", "conditions": "read-out: GI", "method_in_brief": "as §1"}, "[16]": {"molecular_target": "Cyclin-dependent kinase 2/cyclin E1 (Homo sapiens, UniProt P24941)", "assay": "Inhibition of CDK2/cyclin E (unknown origin) expressed in baculovirus infected Sf21 insect cells using histone H1 as substrate in presence of [gamma33P]ATP"}, "[17]": {"system": "MDA-MB-468", "assay": "Antitumor activity against human MDA-MB-468 cells assessed as cell growth inhibition at 10 uM incubated for 48 hrs by sulforhodamine B assay", "type": "functional", "conditions": "read-out: GI", "method_in_brief": "as §1"}, "[18]": {"system": "MCF7", "assay": "Induction of cell cycle arrest in human MCF7 cells assessed as accumulation at G2/M phase at IC50 concentration incubated for 24 hrs by PI/RNase staining based flow cytometric analysis", "type": "functional", "method_in_brief": "as §3"}, "[19]": {"system": "RXF 393", "assay": "Antitumor activity against human RXF 393 cells assessed as cell growth inhibition at 10 uM incubated for 48 hrs by sulforhodamine B assay", "type": "functional", "conditions": "read-out: GI", "method_in_brief": "as §1"}, "[20]": {"system": "MCF7", "assay": "Induction of apoptosis in human MCF7 cells assessed as early apoptotic cells by Annexin V-FITC/propidium iodide staining based flow cytometric analysis (reference value: 0.47 %)", "type": "functional"}, "[21]": {"molecular_target": "Carbonic anhydrase 2 (Homo sapiens, UniProt P00918)", "assay": "Inhibition of recombinant human carbonic anhydrase 2 preincubated with enzyme for 15 mins by phenol red dye based stopped flow CO2 hydrase assay"}, "[22]": {"system": "HOP-92", "assay": "Antitumor activity against human HOP92 cells assessed as cell growth inhibition at 10 uM incubated for 48 hrs by sulforhodamine B assay", "type": "functional", "conditions": "read-out: GI", "method_in_brief": "as §1"}, "[23]": {"system": "CCRF-CEM", "assay": "Antitumor activity against human CCRF-CEM cells assessed as cell growth inhibition at 10 uM incubated for 48 hrs by sulforhodamine B assay", "type": "functional", "conditions": "read-out: GI", "method_in_brief": "as §1"}, "[24]": {"molecular_target": "CDK9/cyclin T1 (Homo sapiens, UniProt P50750)", "sequence (O60563 whole entry, the tested form may be a part)": "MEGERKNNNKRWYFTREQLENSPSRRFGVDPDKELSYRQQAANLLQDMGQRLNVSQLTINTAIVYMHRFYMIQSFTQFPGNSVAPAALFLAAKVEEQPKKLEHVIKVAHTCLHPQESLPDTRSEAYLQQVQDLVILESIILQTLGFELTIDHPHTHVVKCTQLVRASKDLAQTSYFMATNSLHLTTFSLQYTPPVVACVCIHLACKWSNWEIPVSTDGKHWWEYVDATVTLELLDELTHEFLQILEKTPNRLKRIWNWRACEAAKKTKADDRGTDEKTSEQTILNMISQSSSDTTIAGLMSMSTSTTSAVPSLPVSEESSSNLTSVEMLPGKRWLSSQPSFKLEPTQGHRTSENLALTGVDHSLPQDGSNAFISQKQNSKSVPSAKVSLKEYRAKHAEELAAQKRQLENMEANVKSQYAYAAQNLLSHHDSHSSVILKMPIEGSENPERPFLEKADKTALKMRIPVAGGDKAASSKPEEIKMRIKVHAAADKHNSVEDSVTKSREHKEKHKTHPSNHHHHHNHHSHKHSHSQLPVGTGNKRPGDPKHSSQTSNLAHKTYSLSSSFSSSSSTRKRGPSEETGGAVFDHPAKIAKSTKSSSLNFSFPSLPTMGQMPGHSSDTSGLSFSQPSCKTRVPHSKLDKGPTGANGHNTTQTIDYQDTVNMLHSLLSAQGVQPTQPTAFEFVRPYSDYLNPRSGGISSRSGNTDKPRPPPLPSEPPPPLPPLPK", "sequence (P50750 whole entry, the tested form may be a part)": "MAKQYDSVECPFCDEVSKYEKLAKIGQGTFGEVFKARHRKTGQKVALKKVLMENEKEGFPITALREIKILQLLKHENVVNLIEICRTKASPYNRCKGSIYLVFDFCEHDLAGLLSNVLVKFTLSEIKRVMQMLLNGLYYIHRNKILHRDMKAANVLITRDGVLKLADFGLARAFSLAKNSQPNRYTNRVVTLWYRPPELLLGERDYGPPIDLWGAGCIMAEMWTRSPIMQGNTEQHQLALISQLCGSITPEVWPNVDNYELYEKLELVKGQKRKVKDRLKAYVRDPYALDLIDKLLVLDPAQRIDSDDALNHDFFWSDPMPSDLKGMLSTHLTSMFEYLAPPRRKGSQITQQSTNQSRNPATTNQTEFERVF", "assay": "Inhibition of human full-length N-terminal GST/His6-tagged CDK9 (1 to 372 residues)/His6-tagged Cyclin-T1 (1 to 726 residues) expressed in sf9 cells using (YSPTSPS)2KK peptide as substrate in presence of [gamma33P]ATP"}, "[25]": {"system": "MCF7", "assay": "Induction of apoptosis in human MCF7 cells assessed as necrotic cells by Annexin V-FITC/propidium iodide staining based flow cytometric analysis (reference value: 1.3 %)", "type": "functional"}, "[26]": {"system": "MCF7", "assay": "Antitumor activity against human MCF7 cells assessed as cell growth inhibition at 10 uM incubated for 48 hrs by sulforhodamine B assay", "type": "functional", "conditions": "read-out: GI", "method_in_brief": "as §1"}, "[27]": {"system": "MDA-MB-468", "assay": "Potency index, ratio of staurosporine IC50 to compound IC50 for antiproliferative activity against human MDA-MB-468 cells measured after 48 hrs under normoxic condition by MTT assay", "type": "functional"}, "[28]": {"system": "MCF7", "assay": "Potency index, ratio of staurosporine IC50 to compound IC50 for antiproliferative activity against human MCF7 cells measured after 48 hrs under CoCl2-induced hypoxic condition by MTT assay", "type": "functional"}, "[29]": {"system": "SN12C", "assay": "Antitumor activity against human SN12C cells assessed as cell growth inhibition at 10 uM incubated for 48 hrs by sulforhodamine B assay", "type": "functional", "conditions": "read-out: GI", "method_in_brief": "as §1"}, "[30]": {"molecular_target": "Carbonic anhydrase 1 (Homo sapiens, UniProt P00915)", "sequence (P00915 whole entry)": "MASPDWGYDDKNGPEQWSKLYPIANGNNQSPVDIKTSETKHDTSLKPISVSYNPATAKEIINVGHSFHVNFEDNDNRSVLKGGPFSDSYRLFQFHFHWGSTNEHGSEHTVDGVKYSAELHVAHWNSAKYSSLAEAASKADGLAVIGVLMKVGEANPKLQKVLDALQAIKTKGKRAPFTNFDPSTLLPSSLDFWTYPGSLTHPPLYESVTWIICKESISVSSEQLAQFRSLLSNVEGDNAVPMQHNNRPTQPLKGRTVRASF", "assay": "Inhibition of recombinant human carbonic anhydrase 1 preincubated with enzyme for 15 mins by phenol red dye based stopped flow CO2 hydrase assay"}, "[31]": {"system": "MDA-MB-468", "assay": "Potency index, ratio of staurosporine IC50 to compound IC50 for antiproliferative activity against human MDA-MB-468 cells measured after 48 hrs under CoCl2-induced hypoxic condition by MTT assay", "type": "functional"}, "[32]": {"system": "MCF7", "assay": "Antiproliferative activity against human MCF7 cells measured after 48 hrs under CoCl2-induced hypoxic condition by MTT assay", "type": "functional, cell-based", "conditions": "MCF7, 48 h"}, "[33]": {"system": "A498", "assay": "Antitumor activity against human A498 cells assessed as cell growth inhibition at 10 uM incubated for 48 hrs by sulforhodamine B assay", "type": "functional", "conditions": "read-out: GI", "method_in_brief": "as §1"}, "[34]": {"system": "IGROV-1", "assay": "Antitumor activity against human IGROV1 cells assessed as cell growth inhibition at 10 uM incubated for 48 hrs by sulforhodamine B assay", "type": "functional", "conditions": "read-out: GI", "method_in_brief": "as §1"}, "[35]": {"system": "UO-31", "assay": "Antitumor activity against human UO-31 cells assessed as cell growth inhibition at 10 uM incubated for 48 hrs by sulforhodamine B assay", "type": "functional", "conditions": "read-out: GI", "method_in_brief": "as §2"}, "[36]": {"system": "MCF7", "assay": "Induction of cell cycle arrest in human MCF7 cells assessed as fold increase in apoptotic cells at sub-G1 phase at IC50 concentration incubated for 24 hrs by PI/RNase staining based flow cytometric analysis relative to control", "type": "functional", "method_in_brief": "as §3"}}, "note": "Activity calls are given as the source filed them. No cut-off for these calls is given here."}
{"smiles": "N#Cc1c(-c2ccccc2)nc2c(/N=N/c3ccc(S(N)(=O)=O)cc3)c(N)nn2c1N", "values": [{"measurement": "inhibition of growth at 10 µM", "setting": "[1]", "value": 54, "unit": "%"}, {"measurement": "inhibition of growth at 10 µM", "setting": "[2]", "value": 26, "unit": "%"}, {"measurement": "IC50", "setting": "[3]", "value": 1890, "unit": "nM"}, {"measurement": "Activity", "setting": "[4]", "value": "inactive"}, {"measurement": "Ki", "setting": "[5]", "value": 33.5, "unit": "nM"}, {"measurement": "IC50", "setting": "[6]", "value": 660, "unit": "nM"}, {"measurement": "inhibition of growth at 10 µM", "setting": "[7]", "value": 50, "unit": "%"}, {"measurement": "Ratio IC50", "setting": "[8]", "value": 5}, {"measurement": "Activity", "setting": "[9]", "value": 16.94, "unit": "%"}, {"measurement": "fold change (FC)", "setting": "[10]", "value": 26}, {"measurement": "IC50", "setting": "[11]", "value": 1070, "unit": "nM"}, {"measurement": "inhibition of growth at 10 µM", "setting": "[12]", "value": 21, "unit": "%"}, {"measurement": "Ki", "setting": "[13]", "value": 39.4, "unit": "nM"}, {"measurement": "Activity", "setting": "[14]", "value": "Active"}, {"measurement": "inhibition of growth at 10 µM", "setting": "[15]", "value": 24, "unit": "%"}, {"measurement": "IC50", "setting": "[16]", "value": "> 12500", "unit": "nM"}, {"measurement": "inhibition of growth at 10 µM", "setting": "[17]", "value": 58, "unit": "%"}, {"measurement": "Activity", "setting": "[18]", "value": "Active"}, {"measurement": "inhibition of growth at 10 µM", "setting": "[19]", "value": 42, "unit": "%"}, {"measurement": "Activity", "setting": "[20]", "value": 8.46, "unit": "%"}, {"measurement": "Ki", "setting": "[21]", "value": 922, "unit": "nM"}, {"measurement": "inhibition of growth at 10 µM", "setting": "[22]", "value": 27, "unit": "%"}, {"measurement": "inhibition of growth at 10 µM", "setting": "[23]", "value": 21, "unit": "%"}, {"measurement": "IC50", "setting": "[24]", "value": "> 12500", "unit": "nM"}, {"measurement": "Activity", "setting": "[25]", "value": 2.64, "unit": "%"}, {"measurement": "inhibition of growth at 10 µM", "setting": "[26]", "value": 60, "unit": "%"}, {"measurement": "Ratio IC50", "setting": "[27]", "value": 2.3}, {"measurement": "Ratio IC50", "setting": "[28]", "value": 9}, {"measurement": "inhibition of growth at 10 µM", "setting": "[29]", "value": 24, "unit": "%"}, {"measurement": "Ki", "setting": "[30]", "value": 2680, "unit": "nM"}, {"measurement": "Ratio IC50", "setting": "[31]", "value": 6}, {"measurement": "IC50", "setting": "[32]", "value": 960, "unit": "nM"}, {"measurement": "inhibition of growth at 10 µM", "setting": "[33]", "value": 30, "unit": "%"}, {"measurement": "inhibition of growth at 10 µM", "setting": "[34]", "value": 35, "unit": "%"}, {"measurement": "inhibition of growth at 10 µM", "setting": "[35]", "value": 25, "unit": "%"}, {"measurement": "fold change (FC)", "setting": "[36]", "value": 7}]}
